Laboratory results as given in ChEMBL document CHEMBL1152942, “Chemistry of renieramycins. Part 8: synthesis and cytotoxicity evaluation of renieramycin M-jorunnamycin A analogues” (Bioorg Med Chem, 2009).
Activity calls are given as the source filed them. The calls are words filed in the database; no cut-off is given here.

Legend:
Assay type in all cases: functional, cell-based
[1] = system: HCT-116; test: Cytotoxicity against human HCT116 cells after 3 days by MTT assay
Method in brief: (§1)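 HCT116 colon carcinoma cells were seeded at 1500 cells/well 24 h before treatment. They were exposed to threefold serial dilutions from 100 nM to 0.41 nM, with under 1% DMSO final (20 mM DMSO stocks), for 3 days. Growth was read by MTT absorbance at 540 nm. IC50 was taken as 50% growth inhibition relative to untreated controls, in triplicate.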

[2] = system: MDA-MB-435; test: Cytotoxicity against human MDA-MB-435 cells after 3 days by MTT assay
[3] = system: QG-56; test: Cytotoxicity against human QG56 cells at 1.4 to 100 nM after 3 days by MTT assay
[4] = system: HCT-116; test: Cytotoxicity against human HCT116 cells at 1.4 to 100 nM after 3 days by MTT assay; method in brief: as §1

| SMILES | IC50 ([1]; Homo sapiens, HCT-116, 72 h) [nM] | IC50 ([2]; Homo sapiens, MDA-MB-435, 72 h) [nM] | also measured |
| --- | --- | --- | --- |
| COC1=C(C)C(=O)C2=C(C1=O)[C@@H]1[C@@H]3CC4=C(C(=O)C(OC)=C(C)C4=O)[C@H](COC(=O)C4=CCCC4)N3[C@@H](C#N)[C@H](C2)N1C | 33 | 13 |  |
| COC1=C(C)C(=O)C2=C(C1=O)[C@@H]1[C@@H]3CC4=C(C(=O)C(OC)=C(C)C4=O)[C@H](COC(=O)C4CC=CCC4)N3[C@@H](C#N)[C@H](C2)N1C (mixture of isomers) | 43 | 27 |  |
| CC=C(C)C(=O)OC[C@H]1C2=C(C[C@H]3[C@H]4C5=C(C[C@@H]([C@H](C#N)N13)N4C)C(=O)C(C)=C(OC)C5=O)C(=O)C(C)=C(OC)C2=O [RENIERAMYCIN M] |  |  | IC50 ([1]; hct-116): 34 nM; IC50 ([2]; mda-mb-435): 11 nM |
| CCC(C)C(=O)OC[C@H]1C2=C(C[C@H]3[C@H]4C5=C(C[C@@H]([C@H](C#N)N13)N4C)C(=O)C(C)=C(OC)C5=O)C(=O)C(C)=C(OC)C2=O (mixture of isomers) | 33 | 12 |  |
| COC1=C(C)C(=O)C2=C(C1=O)[C@@H]1[C@@H]3CC4=C(C(=O)C(OC)=C(C)C4=O)[C@H](COC(=O)C(C)C)N3[C@@H](C#N)[C@H](C2)N1C | 22 | 10 |  |
| COC1=C(C)C(=O)C2=C(C1=O)[C@@H]1[C@@H]3CC4=C(C(=O)C(OC)=C(C)C4=O)[C@H](COC(=O)C4CC=CC4)N3[C@@H](C#N)[C@H](C2)N1C | 33 | 13 |  |
| COC1=C(C)C(=O)C2=C(C1=O)[C@@H]1[C@@H]3CC4=C(C(=O)C(OC)=C(C)C4=O)[C@H](COC(=O)c4ccnc5ccccc45)N3[C@@H](C#N)[C@H](C2)N1C | 10 | 4.1 |  |
| COC1=C(C)C(=O)C2=C(C1=O)[C@@H]1[C@@H]3CC4=C(C(=O)C(OC)=C(C)C4=O)[C@H](CO)N3[C@@H](C#N)[C@H](C2)N1C [JOURNNAMYCIN A] | 130 | 290 | Activity [3]: Active |
| COC1=C(C)C(=O)C2=C(C1=O)[C@@H]1[C@@H]3CC4=C(C(=O)C(OC)=C(C)C4=O)[C@H](COC(C)=O)N3[C@@H](O)[C@H](C2)N1C |  |  | Activity [3]: Active; Activity [4]: Active |
| COC1=C(C)C(=O)C2=C(C1=O)[C@@H]1[C@@H]3CC4=C(C(=O)C(OC)=C(C)C4=O)[C@H](COC(=O)c4ccc5ccccc5n4)N3[C@@H](C#N)[C@H](C2)N1C | 11 | 4.2 |  |
| COC1=C(C)C(=O)C2=C(C1=O)[C@@H]1[C@@H]3CC4=C(C(=O)C(OC)=C(C)C4=O)[C@H](COC(=O)c4ccccc4)N3[C@@H](C#N)[C@H](C2)N1C | 25 | 8.6 |  |
| COC1=C(C)C(=O)C2=C(C1=O)[C@@H]1[C@@H]3CC4=C(C(=O)C(OC)=C(C)C4=O)[C@H](COC(=O)C4=CCCCC4)N3[C@@H](C#N)[C@H](C2)N1C | 49 | 29 |  |
| COC1=C(C)C(=O)C2=C(C1=O)[C@@H]1[C@@H]3CC4=C(C(=O)C(OC)=C(C)C4=O)[C@H](COC(=O)CCCl)N3[C@@H](C#N)[C@H](C2)N1C | 16 | 12 |  |
| COC1=C(C)C(=O)C2=C(C1=O)[C@@H]1[C@@H]3CC4=C(C(=O)C(OC)=C(C)C4=O)[C@H](COC(=O)c4ccccc4OC)N3[C@@H](C#N)[C@H](C2)N1C | 34 | 11 |  |
| COC1=C(C)C(=O)C2=C(C1=O)[C@@H]1[C@@H]3CC4=C(C(=O)C(OC)=C(C)C4=O)[C@H](COC=O)N3[C@@H](C#N)[C@H](C2)N1C | 38 | 38 |  |
| C/C=C(/C)C(=O)OC[C@H]1C2=C(C[C@H]3[C@H]4C5=C(C[C@@H]([C@H](C#N)N13)N4C)C(=O)C(C)=C(OC)C5=O)C(=O)C(C)=C(OC)C2=O [RENIERAMYCIN M] |  |  | IC50 ([1]; hct-116): 9.4 nM; IC50 ([2]; mda-mb-435): 3.8 nM |
| COC1=C(C)C(=O)C2=C(C1=O)[C@@H]1[C@@H]3CC4=C(C(=O)C(OC)=C(C)C4=O)[C@H](COC(C)=O)N3[C@@H](C#N)[C@H](C2)N1C [CYANOJORUMYCIN] | 3.2 | 1.4 |  |
| COC1=C(C)C(=O)C2=C(C1=O)[C@@H]1[C@@H]3CC4=C(C(=O)C(OC)=C(C)C4=O)[C@H](COC(=O)c4ccc([N+](=O)[O-])cc4)N3[C@@H](C#N)[C@H](C2)N1C | 26 | 9.4 |  |
| COC1=C(C)C(=O)C2=C(C1=O)[C@@H]1[C@@H]3CC4=C(C(=O)C(OC)=C(C)C4=O)[C@H](COC(=O)c4ccc(OC)cc4)N3[C@@H](C#N)[C@H](C2)N1C | 26 | 8.9 |  |
| COC1=C(C)C(=O)C2=C(C1=O)[C@@H]1[C@@H]3CC4=C(C(=O)C(OC)=C(C)C4=O)[C@H](COC(=O)C=C(C)C)N3[C@@H](C#N)[C@H](C2)N1C | 27 | 11 |  |
| COC1=C(C)C(=O)C2=C(C1=O)[C@@H]1[C@@H]3CC4=C(C(=O)C(OC)=C(C)C4=O)[C@H](COC(=O)c4cccnc4)N3[C@@H](C#N)[C@H](C2)N1C | 7.9 | 3.5 |  |
| COC1=C(C)C(=O)C2=C(C1=O)[C@@H]1[C@@H]3CC4=C(C(=O)C(OC)=C(C)C4=O)[C@H](COC(=O)c4ccccn4)N3[C@@H](C#N)[C@H](C2)N1C | 3.3 | 1.4 |  |
| CCCCCC(=O)OC[C@H]1C2=C(C[C@H]3[C@H]4C5=C(C[C@@H]([C@H](C#N)N13)N4C)C(=O)C(C)=C(OC)C5=O)C(=O)C(C)=C(OC)C2=O | 100 | 40 |  |
| COC1=C(C)C(=O)C2=C(C1=O)[C@@H]1[C@@H]3CC4=C(C(=O)C(OC)=C(C)C4=O)[C@H](COC(=O)C4CCCC4)N3[C@@H](C#N)[C@H](C2)N1C | 93 | 30 |  |
| CCC(=O)OC[C@H]1C2=C(C[C@H]3[C@H]4C5=C(C[C@@H]([C@H](C#N)N13)N4C)C(=O)C(C)=C(OC)C5=O)C(=O)C(C)=C(OC)C2=O [JORUNNAMYCIN C] | 11 | 4.2 | Activity [3]: Active |
| COC1=C(C)C(=O)C2=C(C1=O)[C@@H]1[C@@H]3CC4=C(C(=O)C(OC)=C(C)C4=O)[C@H](COC(=O)c4cnc5ccccc5c4)N3[C@@H](C#N)[C@H](C2)N1C | 10 | 3.8 |  |
| COC1=C(C)C(=O)C2=C(C1=O)[C@@H]1[C@@H]3CC4=C(C(=O)C(OC)=C(C)C4=O)[C@H](COC(=O)c4ccncc4)N3[C@@H](C#N)[C@H](C2)N1C | 10 | 4.4 |  |
| COC1=C(C)C(=O)C2=C(C1=O)[C@@H]1[C@@H]3CC4=C(C(=O)C(OC)=C(C)C4=O)[C@H](COC(=O)c4ccc(Br)cc4)N3[C@@H](C#N)[C@H](C2)N1C | 38 | 13 |  |
| CCCC(=O)OC[C@H]1C2=C(C[C@H]3[C@H]4C5=C(C[C@@H]([C@H](C#N)N13)N4C)C(=O)C(C)=C(OC)C5=O)C(=O)C(C)=C(OC)C2=O | 34 | 12 |  |
